From article PMC10732652 (Virulence, 2023)
Entries after “also recorded” stand apart in the source; their conditions may differ.

Legend:
ScpC protease [1] = conditions: S. pyogenes; cited from earlier work
PepO [2] = experiment: Cleavage of cathelicidins by recombinant PepO; assay type: in vitro ADME, Streptococcus suis; conditions: 20 μM peptide, 500 nM PepO, PBS, 37°C, 3 hours; SDS-PAGE
How it was run: (§1)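 Enzyme: His-tagged PepO (aa 29–663) or its Glu513→Ala variant, expressed from pET22b in E. coli BL21(DE3) with 0.5 mM IPTG at 16°C for 12 h. Purified by Ni-Sepharose and exchanged into PBS. Substrates were synthetic LL-37 or mCRAMP (>95% purity). Uncleaved peptide served as control. Products were analysed by SDS-PAGE or MALDI-TOF/TOF MS.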

PepOE513A = experiment: Cleavage of cathelicidins by catalytic site-mutated PepOE513A; assay type: in vitro ADME, Streptococcus suis; conditions: 20 μM peptide, 500 nM PepOE513A, PBS, 37°C, 3 hours; SDS-PAGE
How it was run: as §1

[3] = tested on: S. suis WT, ΔpepO, and CΔpepO strains; experiment: Bactericidal assay, sensitivity of S. suis strains toward cathelicidins; assay type: cell-based, Streptococcus suis; conditions: 8 × 10^4 CFU/ml in PBS, peptide 0–4 μM, 37°C, 1 hour, CFU counting on TSA
How it was run: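 S. suis serotype 2 strain 05ZYH33 (wild type), its ΔpepO mutant and the complemented strain were grown in TSB at 37°C with 5% CO2 to OD600 0.5. Cells were washed twice and resuspended in PBS. After 1 h at 37°C with LL-37 or mCRAMP, samples were serially diluted and plated on TSA to count surviving CFU.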

S. suis ΔpepO = experiment: Live/Dead staining; assay type: cell-based, Streptococcus suis; conditions: 1 × 10^5 CFU/ml, 2 μM, 1 hour, CLSM
How it was run: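 S. suis serotype 2 strain 05ZYH33 ΔpepO mutant, grown in TSB at 37°C/5% CO2; fresh culture washed twice, diluted to 1 × 10^5 CFU/ml. Exposed 1 h to 2 μM cathelicidin peptides, their PepO digests (20 μM peptide + 500 nM His-tagged PepO, PBS, 37°C, 3 h) or truncated fragments. BacLight stained, washed after 15 min, confocal imaging: SYTO9 480/500 nm, PI 490/635 nm.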

Mouse neutrophils = experiment: Neutrophil chemotaxis assay; assay type: cell-based; conditions: 1 μM in bottom chamber, 5 × 10^5 cells, 40 minutes, 37°C
How it was run: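 Bone-marrow neutrophils from C57BL/6 mice, purified on Histopaque-1119/1077 gradients, CellTracker Green-labelled, 1 × 10^7 cells/ml in RPMI-1640. 5 × 10^5 cells placed in Transwell inserts; 1 μM peptides, PepO digests or fragments in lower chamber; 5 μM fMLP as positive control. 40 min at 37°C, migrated cells counted by fluorescence microscopy. CI = cells migrating toward stimulus ÷ toward medium.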

[4] = tested on: Mouse peritoneal macrophages; experiment: Lysosome formation analysis; assay type: cell-based; conditions: 2 μM, 37°C, 4 hours, 5 × 10^4 cells, CLSM
How it was run: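 Macrophages from peritoneal fluid of C57BL/6 mice 3 days after i.p. thioglycollate; spun 600 × g 10 min, kept in RPMI-1640, non-adherent cells removed at 6 h. 5 × 10^4 cells exposed 4 h at 37°C to peptides, PepO digests or fragments. Fixed in 4% formaldehyde, permeabilised with 0.1% Triton X-100, blocked in 3% BSA. Rabbit anti-LAMP1 (37°C, 1 h), Alexa Fluor 594 secondary, DAPI; confocal imaging.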

ApdS = conditions: cited from earlier work
aminopeptidase ApdS = conditions: S. suis; cited from earlier work
PepO [5] = experiment: 500 nM of PepO in PBS; conditions: S. suis, 37°C, up to 3 hours
ScpC protease [6] = conditions: cited from earlier work

| Substance | Cleavage by PepO (PepO [2]) | Membrane damage, viable and dead bacteria (SYTO9/PI) (S. suis ΔpepO) | Chemotaxis of neutrophils (chemotaxis index, CI) (Mouse neutrophils) | Lysosome formation (LAMP1) [4] | also measured |
| --- | --- | --- | --- | --- | --- |
| GLLRKGGEKIGEKLKKIGQKIKNFFQKLVPQPEQ | – | – | – | – | not cleaved (ScpC protease [1]): cannot cleave mCRAMP |
| LL-37 | the band intensity of LL-37 disappeared | the number of dead bacteria was clearly larger than that in the PBS-treated group | effectively chemoattracted mouse neutrophils | facilitated lysosome formation in mouse macrophages | Cleavage by PepOE513A (PepOE513A): could not cleave LL-37; Resistance of complementary strain CΔpepO [3]: partially restored; Time to cleavage by ApdS (ApdS): in just a few seconds |
| LLGDFFRKSKEKIGKEFKRIVQRIKDFLRNLVPRTES | – | – | – | – | fragment found (aminopeptidase ApdS): 3 AA at the N-terminal; fragment found (PepO [5]): FR-7 (F6-K12); FRKSKEK, major; also recorded: IG-7 (I13-R19); IGKEFKR, major |
| mCRAMP | also cleaved by PepO | the number of dead bacteria was clearly larger than that in the PBS-treated group | chemoattracted mouse neutrophils just as well as LL-37 | facilitated lysosome formation in mouse macrophages | Cleavage by ScpC protease (ScpC protease [6]): cannot cleave mCRAMP |
